# Experimental data taken from the EternaBench riboswitch data.
# Test system: MS2 coat protein
# Assay: apparent Kd, MS2 coat protein; higher = weaker binding; RNA-MaP array; FMN 200 µM where present
# Summary of the method: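 Stalled E. coli RNA polymerase transcribed each design on Illumina sequencing-chip clusters. The clusters were titrated with SNAP-549-labelled MS2 coat protein, starting at 0.7 or 1.5 nM and doubling up to 3 µM, first without ligand and then with constant ligand, in 100 mM Tris-HCl pH 7.5, 80 mM KCl, 4 mM MgCl2, BSA, DTT, yeast tRNA and Tween-20. Green signal was normalised to red-channel RNA signal and to the control-cluster median Fmax. The apparent Kd is the median of filtered binding-curve fits made for each cluster.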
# [1] = designed as: OFF switch for flavin mononucleotide, no ligand
# [2] = ligand present: flavin mononucleotide, designed as: OFF switch for flavin mononucleotide
# [3] = designed as: ON switch for flavin mononucleotide, no ligand
# [4] = ligand present: flavin mononucleotide, designed as: ON switch for flavin mononucleotide
Sequence,apparent Kd [1] [nM],apparent Kd [2] [nM],apparent Kd [3] [nM],apparent Kd [4] [nM]
GGCUGGUGACAGCAUCCAUCAAAACAUGAGGAUCACCCAUGUAGAAGGCUGUACGGUUACCGUACAGAGGAUAUACAAUGAUGU,14,23.9,,
GGGAAGUUAGGAUAUGCUGCUCGUCACUUGCGUGAUGAGUAGCAGAAGGAACAUGAGGAUCACCCAUGUAAAAA,31.9,37.6,,
GGGACUCUAAAUGGGCUGUCGACAUAGGAUAUGAUGUGCGACAUGAGGAUCACCCAUGUAACGAAUUAGAAGGGUGUAGGCAUG,,,574,173
GGGAGGUCAGGAUAUGCAUGGCGGGACUUGCGUCGUGGCGUGCAGAAGGGACAUGAGGAUCACCCAUGUGGAGA,127,252,,
GGGCAACAUGAGGAUCACCCAUGUCAGGAUAUCGGGCCCGGGCCGAAAGGCCCGGGCCCGAGAAGGGACAGCCC,21.3,21.6,,
GGGCAUAUUACAUGAGGAUCACCCAUGUCAGAAAGGGUAAUCAGAAGGUACUAUUAGAGAAAGAGUAAGGAUAUGAUUAUGCCC,,,486,40.6
GGGCCAACAUGAGGAUCACCCAUGUAGGAUAUCGCUAUUGUAAUCAUGAAACAUGAUUACAAUAGCGAGAAGGACAUAUGCAAA,7,7.7,,
GGGCGUUGGGAGAAGGUACAUUAAAUUAGUUUAACAUGAGGAUCACCCAUGUAAGGAUAUCCCAUCGUGUAAUAUUAUACAGCC,11,13.8,,
GGGCUGUCAGGAUAUCCCGGGUUUGGGUAAACCCGGGCCCGGGAGAAGGGACAUGAGGAUCACCCAUGUGGCCC,32.1,31.8,,
GGGUAACAUGAGGAUCACCCAUGUGAGGAUAUCCUAGGGAUGGAAGCUCGGCCAACCAGGAGAAGGUACUAAAG,73.9,131,,
GGGUACACCGGAGGAUAUCAUGUAAAUACAUGAGGAUCACCCAUGUCGAUGGAGACAUCGGAGAUUGAGAAGGCCGAUGUACCG,,,155,9.1
GGGUACAUCGGAGGAUAUCAGGUAAAUACAUGAGGAUCACCCAUGUCGAUGGAGACAUCGGAGAUUGAGAAGGCCGAUGUACCG,,,7.6,5.13
GGGUACAUCGGAGGAUAUCAUGUAAAUACAUGAGGAUCACCCAUGUAGAUGGAGACAUCGGAGAUUGAGAAGGCCGAUGUACCG,,,7.69,5.84
GGGUACAUCGGAGGAUAUCAUGUAAAUACAUGAGGAUCACCCAUGUCCAUGGAGACAUCGGAGAUUGAGAAGGCCGAUGUACCG,,,171,203
GGGUACAUCGGAGGAUAUCAUGUAAAUACAUGAGGAUCACCCAUGUCGAUGGAGACAUCGGAGAUUGAGAAGGCCUAUGUACCG,,,194,9.34
GGGUACAUCGGAGGAUAUCAUGUAAAUACAUGAGGAUCACCCAUGUCGAUGGAGACAUCGGAGAUUGAGAAGGCUGAUGUACCG,,,188,9.18
GGGUACAUCGGAGGAUAUCAUGUAGAUACAUGAGGAUCACCCAUGUCGAUGGAGACAUCGGAGAUUGAGAAGGCCGAUGUACCG,,,272,10.1
GGGUACAUCGGAGGAUAUCUUGUAAAUACAUGAGGAUCACCCAUGUCGAUGGAGACAUCGGAGAUUGAGAAGGCCGAUGUACCG,,,8.03,5.36
GGGUGACAUGAGGAUCACCCAUGUCAGGAUAUCUAGGGCAGAUGCUGGGAGCGUUCGCAGAGAAGGGACCAGAU,52.3,46.1,,
GGGUGACAUGAGGAUCACCCAUGUCAGGAUAUGGGUUUGGGCCCGAAAGGGCCCGGGCCCAGAAGGGACUGCCC,50.9,96.4,,
GGGUGAUCUUUAGGAUAUCCCGCGCCAAAGUGCGUUUAUACUACAUGAGGAUCACCCAUGUAACGGGAGAAGGGAGGAAGCCCG,,,81.7,29
GGGUGGCGUAUAGGAUAUAUGGUACAUGAGGAUCACCCAUGUACAUAUGAUGUUCAUGUUUGUGUAUAGAAGGAUACGUCGCUA,,,9.79,9.81
GGGUUCAUGUAAGGAUAUGUAUUGUUAAUCGGAGCAGAAGGUACAUGAGGAUCACCCAUGUCAACCUAGAGCAAGGCUUCUUAG,19.7,58,,
GGGUUCAUGUAAGGAUAUGUAUUGUUAAUCGGAGCAGAAGGUACAUGAGGAUCACCCAUGUCAACCUAGAGCAGGGCUUUUUAG,27,110,,
GGUACCAUCACAGGAUAUGCUUUCCAUUGGGAAGCAGAAGGGUGUAACAUGAGGAUCACCCAUGUGGUGCCAGGGCGUGAGCCU,,,217,15.2
GGUACCAUCGCAGGAUAUGCUAUCCUUUGGGUAGCAGAAGGGUGAUAACAUGAGGAUCACCCAUGUGGUACCGGGCGUGAGCCC,,,97.1,1210
GGUACCAUCGCAGGAUAUGGUAUCCUUUGGGUACCAGAAGGGUGAUAACAUGAGGAUCACCCAUGUGGUACCGGGCGUGAGCCC,,,29,970
GGUACUCAAAGAGUACCAAUUCGAACAUGAGGAUCACCCAUGUAGGAUAUGCUACUCAAAGAGUAGCAGAAGGACAUGUGCCUA,15.6,73.6,,

Sequence,apparent Kd [1] [nM],apparent Kd [2] [nM],apparent Kd [3] [nM],apparent Kd [4] [nM]
GGUACUCAAAGAGUACGGAGUCGAACAUGAGGAUCACCCAUGUAGGAUAUGCAAAGCUAGAAGUAGCAGAAGGACAUGUGCAGC,15,17.1,,
GGUACUCAAAGAGUAUCAAUACGAACAUGAGGAUCACCCAUGUAGGAUAUGCUACUCAAAGAGUAGCAGAAGGACAUGUGCCUA,16.2,91.3,,
GGUACUCAGAGAGUACCAAUACGAACAUGAGGAUCACCCAUGUAGGAUAUGCUACUCAAAGAGUAGCAGAAGGACAUGUGCCUA,14.9,101,,
GGUAGACAAAGUCUACCAUUACGAACAUGAGGAUCACCCAUGUAGGAUAUGCUACUCAAAGAGUAGCAGAAGGACAUGUGUCUU,29.8,143,,
GGUAGCUUCACAGGAUAUGCUAUCCUUUGGGUAGCAGAAGGGUGAUACAUGAGGAUCACCCAUGUGCUGCCAGGGCGUGAGCCC,,,286,500
GGUCAUCAAGUCAGGAUAUCGUCUGGUCGAUCAGGCGAGAAGGGACAUGAGGAUCACCCAUGUCGACUCAUCAG,28.7,127,,
GGUCCACAUGAGGAUCACCCAUGUUAGGAUAUCUCCCGCCUCCUCACUAGAGGCGGACAGAGAAGGAACAUCAA,26,78,,
GGUCCAUCAUGAGGAUAUGGCACCUUAUUGGUGCCAGAAGGCAUGUCUUUAGACAUGAGGAUCACCCAUGUAAAUAAUUGGACC,,,1030,92.5
GGUCCAUCUGUUAGGAUAUGCUUUGGGCUUCCGCAGUAGAAGGAACAUGAGGAUCACCCAUGUCCGAUGCCGUC,25.1,30.3,,
GGUCGUCACAUCUACAUGAGGAUCACCCAUGUCAAAAGACAUGAGGAUAUGCUACCUAAUUGGUAGCAGAAGGCAUGGACGACC,,,1290,72
GGUCGUCACAUUAACAUGAGGAUCACCCAUGUAUAAAGACAUGAGGAUAUGCAUCCUAAUUGGAUGCAGAAGGCAUGGACGACC,,,9.7,6.13
GGUCGUUGAGGAUAUACGAACAUGUCGCCAGAUGUCAUGGUACAUGAGGAUCACCCAUGUAGAAGGUGGUGGUC,75,25.7,,
GGUCUGCGAGGAUAUACAUGAGGAUCACCCAUGUGCGAGAUACUAGUGAGGUCGAUUGGUAGAAGGCGCGGACA,105,66.6,,
GGUGCAUAUGAGAAGGCGAUCAUGAAACAUGAUCGAGGAUAUCAUGUAAACAUGAGGAUCACCCAUGUAUGGGAAAAGUGCACC,,,64.8,8.54
GGUGCCAUGUAGAAGGCAGAUCUGAUUCAGAUCUGAGGAUAUACAUGAGGAUCACCCAUGUAAAGGCACCUCACGAGAGUGCAA,10.5,34.6,,
GGUGCGUAUGUGAGGAUAUGCUGGUCCUUGGAUCGGCAGAAGGUACAUGAGGAUCACCCAUGUGGUGUCGUUCU,382,251,,
GGUGCGUGUGUGAGGAUAUGCUGGUCCUUGGAUCAGCAGAAGGCACAUGAGGAUCACCCAUGUGGUGUCGUACC,490,24.8,,
GGUGCUAUGUAGAAGGCAGAUCUGAUUCAGAUCUGAGGAUAUACAUGAGGAUCACCCAUGUUAUGCACCAGCACGAGAGUGCAU,13.5,35.1,,
GGUGUGUUAGGAUAUCGCGGCGGCGGCGUUUGUUGUUGUUGUGAGAAGGGACAUGAGGAUCACCCAUGUGCGCC,24.4,27.2,,
GGUUAAUAUCGAGGAUAUGUCUAGACACAUGAGGAUCACCCAUGUAUGUGUAUAGAAGGCGAUAUUAACAGCAUGUUACAUGCA,,,43.3,16.4
GGUUAUUGCAAGGAUAUGCUUAUUUGAGAAAUUGCAGAAGGUGCAACAUGAGGAUCACCCAUGUUGGAUGGGUU,65.2,278,,
GGUUCUCAAAGAGAACCAUAACGAACAUGAGGAUCACCCAUGUAGGAUAUGCUACUCAAAGAGUAGCAGAAGGACAUGUGCCUU,30.6,265,,
GGUUGACAAAGUCAACCAAAUCGAACAUGAGGAUCACCCAUGUAGGAUAUGCUACUCAAAGAGUAGCAGAAGGACAUGUGCUUU,40.7,227,,
GGUUGACAAAGUCAACCAUUACGAACAUGAGGAUCACCCAUGUAGGAUAUGCUACUCAAAGAGUAGCAGAAGGACAUGUGUCUU,30.1,147,,
GGUUGGCGAGGAUAUACAUGAGGAUCACCCAUGUGGUCCUGUGGCUGAAAAAACCUUUGUAGAAGGCGCGGGUC,197,262,,
GGUUGUCAUCGUCGUCCUUUCGGUACAUGAGGAUCACCCAUGUAGGAUAUGCUGCAUUCGAUGUGGCAGAAGGGCAUGUGUGUU,25.5,71.5,,
GUAAAGUGAGGAUAUGGUAAAUUAAUUAUUUAUUAAUUAAUCCAGAAGGCACAUGAGGAUCACCCAUGUAAAUG,31.2,56.1,,
